Where no end group is shown, it is not given here.
Tests used:
[1] = biological target: ^8F1^9F1 (module pair of fibronectin, Fn precursor residues 516–608) (Homo sapiens, UniProt P02751); assay: ITC, binding to ^8F1^9F1; conditions: 10 mM NaH2PO4/K2HPO4, pH 7.4, 25 °C, FnZ peptide 2.97 mM, Fn domain 0.24 mM
Procedure, shortened: (§1)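 Cell held GBD (proteolytic Fn fragment, dialysed into buffer) or ⁸F1⁹F1 (Pichia-expressed, Endo Hf-trimmed glycans). Syringe held uncapped synthetic test peptide at 10–20× the cell concentration. Both were degassed at 20 °C for 15 min. 2 μl preinjection, then 39 × 7 μl injections at 0.5 μl/s, 307 rpm, 360 s spacing. Averaged heats from a separate peptide-into-buffer run were subtracted; one-site binding fit.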

[2] = biological target: GBD (gelatin-binding domain of fibronectin) (Homo sapiens, UniProt P02751); assay: ITC, binding to GBD
Chain of GBD (gelatin-binding domain of fibronectin) (P02751 308-608 limits assumed): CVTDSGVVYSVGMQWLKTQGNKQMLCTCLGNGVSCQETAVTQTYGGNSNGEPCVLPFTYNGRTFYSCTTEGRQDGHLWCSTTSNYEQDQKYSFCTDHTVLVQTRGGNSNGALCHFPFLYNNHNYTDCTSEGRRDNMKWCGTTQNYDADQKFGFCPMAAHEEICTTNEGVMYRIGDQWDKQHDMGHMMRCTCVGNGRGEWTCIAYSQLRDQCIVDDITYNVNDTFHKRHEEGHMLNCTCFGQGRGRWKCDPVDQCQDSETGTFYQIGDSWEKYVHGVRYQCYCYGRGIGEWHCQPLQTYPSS
Procedure, shortened: as §1

[3] = biological target: gelatin-binding domain (GBD) of fibronectin, proteolytic fragment (human); assay: ITC
[4] = biological target: recombinant fibronectin 100-kDa N-terminal fragment (human); assay: ITC
[5] = ITC, 10 mM NaH2PO4/K2HPO4, pH 7.4, 25 °C, FnZ peptide 0.11 mM, Fn domain 0.01 mM

Chain of ^8F1^9F1 (module pair of fibronectin, Fn precursor residues 516–608) (P02751 516-608): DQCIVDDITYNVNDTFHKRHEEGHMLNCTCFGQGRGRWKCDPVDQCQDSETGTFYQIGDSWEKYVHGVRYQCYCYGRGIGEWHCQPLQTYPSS

Question: Which results are given for RNPHLMGIGGGLAGESGETTPK [FnZ peptide]?
Answer: ΔH [1]: -29.8 kcal/mol; ΔS [1]: −77.2 cal/mol K^−1; Kd [2]: 540 ± 40 nM; ΔH [2, 5]: -17.7 kcal/mol; ΔS [2, 5]: −30.8 cal/mol K^−1

Question: Which Kd [3] does the source give for H-RNPHLMGIGGGLAGESGETTPK-OH [FnZ synthetic peptide, residues 370-391] here?
Answer: The Kd was 540 nM.

Question: And the dH [3]?
Answer: The dH was -17.7 kcal/mol.

B1: FnZ(370-428), recombinant fragment of the fibronectin-binding protein FnZ from S. zooepidemicus (domain or fragment)
chain: GPLGSRNPHLMGIGGGLAGESGETTPKPGQTGGQGPVIETTEDTQKGMSGQSGGTIESENTKKP
Question: For B1, which Kd [4] is on record?
Answer: The Kd was 0.8 nM.

Question: What about the dH [4] of the same molecule?
Answer: The dH was -54.6 kcal/mol.

Question: What about the stoichiometry N [4] of the same molecule?
Answer: Its stoichiometry N is 1.06.
